# Rows were chosen to be rich in hits. Some 2.2% of all compounds tested hit in one or more screens of this group.
# CHRM5 agonist = CHRM5 agonism in calcium assay; AID 624037; activation, % at 3 µM; 360,000 compounds, 0.19% hits; CHO-K1 hM5 cells, Fluo-8 calcium fluorescence; 0% DMSO wells, 100% maximal acetylcholine response; P08912;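 active means activation above the run's mean over test compounds plus 3 SD, cut at about 23% in these data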;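 further: signal is peak over basal fluorescence ratio across the kinetic read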
# M5 antag = CHRM5 antagonism in calcium assay. P08912. CHO-hM5 cells, Fluo-8 calcium fluorescence, ACh EC80. inhibition, % at 3 µM. 360,000 compounds, 0.59% hits;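 active means inhibition above a per-plate cutoff, the mean of that plate's test compounds plus 3 SD, cut at about 27% in these data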;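 further: 0% = acetylcholine EC80 with DMSO and 100% = DMSO without agonist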
# M5 PAM = potentiates acetylcholine response at human M5 receptor | P08912 | CHO-K1 hM5, Fluo-8 calcium, ACh EC20 PAM; 0% = ACh EC20, 100% = ACh EC100 | activation, % at 3 µM | 360,000 compounds, 0.3% hits;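 active means activation above the run cutoff, the mean activation of all test compounds plus 3 SD, cut at about 18% in these data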
#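 Replicates: One well per compound, no replicates | System: Human M5 receptor in CHO-K1 cells | Benchmarks: Low control EC20 acetylcholine (0%), high control EC100 acetylcholine (100%) | Probe or stimulus: Acetylcholine, EC20 level | Times: Fluo-8 loading 80 min at 37 °C plus 30 min room temperature | Signal: Intracellular calcium via Fluo-8 fluorescence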
# CHRM1 PAM = potentiates human M1 receptor response to acetylcholine | P11229 | CHO-K1 hM1, Fluo-8 calcium fluorescence, ACh EC20; 0% = ACh EC20, 100% = maximal ACh | activation, % at 3 µM | 360,000 compounds, 0.088% hits; in the data active means activation above about 19%, passing the limit was not always enough
# Target sequence (P11229 whole entry, looked up): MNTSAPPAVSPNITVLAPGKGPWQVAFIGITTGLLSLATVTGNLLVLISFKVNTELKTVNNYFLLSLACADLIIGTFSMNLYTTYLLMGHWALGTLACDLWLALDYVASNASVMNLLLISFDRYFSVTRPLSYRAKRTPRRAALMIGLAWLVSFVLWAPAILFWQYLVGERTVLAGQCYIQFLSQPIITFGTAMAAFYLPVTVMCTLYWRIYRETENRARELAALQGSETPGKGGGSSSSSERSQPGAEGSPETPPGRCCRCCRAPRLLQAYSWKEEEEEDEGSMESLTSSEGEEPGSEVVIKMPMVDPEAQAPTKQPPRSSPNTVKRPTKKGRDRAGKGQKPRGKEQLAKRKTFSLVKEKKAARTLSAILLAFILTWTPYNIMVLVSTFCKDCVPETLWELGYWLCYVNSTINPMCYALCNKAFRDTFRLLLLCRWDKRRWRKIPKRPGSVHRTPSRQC
# CHRM1 agonist = activates human CHRM1 receptor | 360,000 compounds, 0.33% hits | AID 588814 | activation, % at 3 µM | CHO-K1 hM1, Fluo-8 calcium fluorescence, agonist mode; 0% DMSO, 100% acetylcholine EC100;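 active means activation above the run's mean compound activation plus 3 SD, cut at about 16% in these data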;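 further: peak over basal fluorescence ratio within a 140 s kinetic read after compound addition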
# CHRM1 antagonist = blocks human M1 muscarinic receptor; P11229; CHO-K1 hM1, Fluo-8 calcium fluorescence, ACh EC80 antagonist; inhibition, % at 3 µM; 360,000 compounds, 1.3% hits;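 active means percent inhibition above its own plate's cutoff, namely the mean of that plate's compound wells plus 3 SD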;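 further: peak over basal fluorescence ratio during 140 s after agonist addition; 0% = ACh EC80 plus DMSO and 100% = DMSO alone without agonist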
# * hit, by the source's call; . = not tested or not shown.
SMILES,CHRM5 agonist,M5 antag,M5 PAM,CHRM1 PAM,CHRM1 agonist,CHRM1 antagonist
COc1ccc(CCNC(=O)Nc2ccccc2[N+](=O)[O-])cc1,3.1,-1.0,4.3,5.5,26.6*,5.7
Cc1ccc(-c2nc(C#N)c(N3CCC(C(N)=O)CC3)o2)cc1,-5.5,9.1,4.0,16.0,-4.1,-16.5
COC(=O)Cn1c(=O)n(CCc2ccccc2)c(=O)c2c3c(sc21)CCCC3,-7.9,21.6,-15.5,-21.7,-8.6,76.9*
CCCOc1ccc(Br)cc1CSC(=N)N,0.7,23.2,-18.4,-15.6,-2.9,26.2*
NN=C1c2ccccc2C(=O)C1C(=O)C(c1ccccc1)c1ccccc1 (stereo unspecified),56.5*,37.8*,-24.4,-5.1,11.4,22.0
CCOC(=O)C1CCCN(C(=O)Nc2c(-c3ccccc3)noc2C)C1 (stereo unspecified),18.2,-7.9,10.4,-6.1,30.7*,1.7
CN1CCN(C(=O)c2ccccc2NC(=O)c2ccccc2Br)CC1,0.8,-7.3,4.0,8.1,-1.1,-10.9
CCOC(=O)CC1C(=O)NCCN1C(=O)c1cccc(OC)c1 (stereo unspecified),-2.2,19.2,-3.6,-13.6,-1.6,27.6*
COc1ccc(NC(=O)c2ccccc2N2C(=O)C3C4C=CC(C5CC45)C3C2=O)c(OC)c1 (stereo unspecified),-0.1,3.8,10.9,9.7,3.0,2.4
CCOC(=O)CC1(C)Oc2ccccc2N1S(=O)(=O)c1ccc(C)cc1 (stereo unspecified),-6.2,-7.2,-12.2,.,.,.
COc1ccc(C(=O)Nc2cccc(-c3csc(C)n3)c2)cc1S(=O)(=O)N1CCCC1,-1.1,20.8,-30.0,-14.0,-3.3,35.5*
O=C(Nc1ccc(OCC(F)(F)C(F)F)c(C(F)(F)F)c1)c1ccc(Cl)cc1,-5.3,11.7,-18.6,-23.4,0.9,36.3*
CCN(CC(=O)Nc1c(F)cccc1F)C(=O)/C=C/c1cn(Cc2ccccc2)nc1-c1cccnc1,-3.2,27.2*,-6.3,10.1,-3.8,-6.1
O=C(CSc1nnc(NC(=O)c2ccco2)s1)NC1CCCCC1,-1.1,-1.8,1.8,6.4,-2.7,-1.3
CCOC(=O)N1CCN(C(=S)Nc2cccc(C)c2C)CC1,5.1,-1.7,-2.2,0.6,19.0*,-9.2
Cc1cccc(-n2cnc3sc(C)c(C)c3c2=O)c1,-7.9,35.0*,-10.7,4.8,-4.4,-2.8
Cc1ccc(C(C(=O)NC2CCCCC2)N(CC2CCCO2)C(=O)CNC(=O)c2cccs2)cc1 (stereo unspecified),2.4,5.0,-7.7,-18.3,-0.9,37.4*
COc1ccc([C@H]2C(C#N)=C([S-])N[C@](C)(O)[C@@H]2[n+]2ccccc2)cc1,-18.4,-3.6,-19.1,-24.6,-8.8,74.3*
Cc1noc(C)c1CCC(=O)NC1CCCN(Cc2ccc(Cl)cc2)C1 (stereo unspecified),-5.2,6.9,-15.5,-15.9,-7.6,36.3*
COc1ccc(-n2nc(C(=O)NCC(=O)NCCCN3CCC(C)CC3)c3ccccc3c2=O)cc1Cl,-4.1,0.0,0.5,-7.2,-10.6,3.6
CC(=O)c1cccc(NC(=O)C(C)OC(=O)c2ccc3ncsc3c2)c1 (stereo unspecified),3.1,2.7,-4.8,4.3,-0.8,4.3
Cc1noc(C(C)C)c1C(=O)Nc1ccc(-c2nnc3n2CCCCC3)cc1,-9.9,13.6,-4.2,-15.8,-8.8,32.5*
Cc1nc(-c2cccc(NC(=O)c3ccc(Br)o3)c2)cs1,-5.9,26.9*,-11.6,-4.5,-4.2,5.8
O=C(O)c1ccc(NC(=S)NC(=O)c2cccc(COc3ccccc3)c2)cc1,1.6,12.2,-5.1,4.8,-3.6,3.7
CCN(CC(=O)Nc1c(F)cccc1F)C(=O)/C=C/c1ccc2ccccc2n1,2.6,5.5,0.2,2.6,-3.2,1.0
CCOC(=O)C1CCCN(Cc2nc3ccc([N+](=O)[O-])cc3c(=O)n2-c2ccc(OC)cc2OC)C1 (stereo unspecified),29.2*,2.2,-13.0,-25.8,54.1*,50.7*
Cc1cc(C)n2nc(C(=O)OCC(=O)N(Cc3ccccc3)C(C)C)nc2n1,-0.2,-18.3,10.2,8.8,-3.1,-8.3
N/C(CN1CCCCC1)=N\S(=O)(=O)c1cc(Cl)cc(Cl)c1,-10.9,-4.7,6.9,5.7,-5.5,-12.0
CCN(CC)S(=O)(=O)c1ccc(N2CCOCC2)c(NC(=O)c2cnccn2)c1,0.5,6.5,-2.2,3.3,-1.9,-2.2

# Compound activity: PubChem BioAssay, The Scripps Research Institute Molecular Screening Center
